{"source": "ChEMBL document CHEMBL3865813", "about": "“Neolignans from the Arils of Myristica fragrans as Potent Antagonists of CC Chemokine Receptor 3” (J Nat Prod, 2016)", "note": "The source made the active and inactive calls. The rule behind the calls is not given here.", "data": [{"species": "Mus musculus", "experiment": "Cytotoxicity against mouse L1.2 cells at 1.5 uM", "format": "toxicity, cell-based", "details": "l1.2, 1.5 µM", "values": [{"smiles": "C=CCc1cc(OC)c(O[C@H](C)[C@@H](O)c2cc(OC)c(O)c(OC)c2)c(OC)c1", "Activity": "Non-Toxic"}]}, {"target": "T1, C-C chemokine receptor type 3 (Homo sapiens) (UniProt P51677)", "T1 sequence (whole entry)": "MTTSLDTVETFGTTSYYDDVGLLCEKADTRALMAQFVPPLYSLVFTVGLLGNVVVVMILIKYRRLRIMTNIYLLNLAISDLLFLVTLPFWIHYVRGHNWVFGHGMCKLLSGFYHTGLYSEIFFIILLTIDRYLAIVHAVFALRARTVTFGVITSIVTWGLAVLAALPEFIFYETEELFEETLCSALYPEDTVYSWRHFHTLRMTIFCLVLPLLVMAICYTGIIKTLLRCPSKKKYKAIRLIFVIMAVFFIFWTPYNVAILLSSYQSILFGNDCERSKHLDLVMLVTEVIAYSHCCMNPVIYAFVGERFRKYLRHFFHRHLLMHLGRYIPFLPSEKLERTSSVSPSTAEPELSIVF", "experiment": "Antagonist activity at human EGFP-fused CCR3 expressed in mouse L1.2 cells assessed as inhibition of CCL11-induced chemotaxis at 1 uM measured after 1.5 hrs by PicoGreen dsDNA reagent-based assay", "format": "cell-based", "details": "not given", "method_in_brief": "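Human CCR3 was stably expressed in mouse pre-B L1.2 cells by a retroviral pMX-IRES-EGFP vector, and EGFP+ cells were sorted. Test sample was at 1 μM (DMSO, 0.5% final) with 10 nM CCL11 in lower wells (phenol red-free RPMI/BSA). Cells at 8 × 10^6/mL crossed a 5 μm filter for 1.5 h at 37 °C. Migrated cells were lysed (0.1% Triton X-100) and quantified with PicoGreen. Three experiments, Dunnett's test vs control.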", "values": [{"smiles": "C=CCc1cc(OC)c(O[C@H](C)[C@@H](O)c2cc(OC)c(O)c(OC)c2)c(OC)c1", "inhibition": "Active"}, {"smiles": "COc1cc([C@H]2Oc3c(OC)cc(/C=C/C=O)cc3[C@@H]2C)ccc1O", "inhibition": "Active"}, {"smiles": "C=CCc1cc(OC)c2c(c1)OCO2", "inhibition": "Active"}, {"smiles": "C=CCc1cc(OC)c(O[C@@H](C)[C@H](OC(C)=O)c2ccc(OC)c(OC)c2)c(OC)c1", "inhibition": "Active"}, {"smiles": "C/C=C/c1cc(OC)c2c(c1)[C@@H](C)[C@H](c1cc(OC)c(O)c(OC)c1)O2", "inhibition": "Active"}, {"smiles": "C=CCc1cc(OC)c(O[C@H](C)[C@@H](O)c2ccc3c(c2)OCO3)c(OC)c1", "inhibition": "Active"}, {"smiles": "COc1cc([C@H]2O[C@@H](c3ccc(O)c(OC)c3)[C@H](C)[C@@H]2C)ccc1O", "inhibition": "Active"}, {"smiles": "C/C=C/c1cc(OC)c2c(c1)[C@@H](C)[C@H](c1ccc(O)c(OC)c1)O2", "inhibition": "Active"}, {"smiles": "C=CCc1cc(OC)c(O[C@H](C)Cc2ccc3c(c2)OCO3)c(OC)c1", "inhibition": "Active"}, {"smiles": "COc1cc([C@H]2O[C@@H](c3ccc(O)c(OC)c3)[C@@H](C)[C@@H]2C)ccc1O", "inhibition": "Active"}]}]}
